Converted amounts (≈) assume the structure as drawn.

Data set [1] in a line: Total body clearance was determined. Type of data set: ADME, organism-based. Particulars: in vivo. The method in brief:
(§1)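 Mice dosed iv at 5 mg/kg or orally at 20 mg/kg, n = 3; drug concentrations measured in plasma/serum over time to derive half-life, Cmax, total body clearance, steady-state volume and oral bioavailability.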

Data set [2] is described as follows: Volume of steady state concentration was determined. Format: ADME, organism-based. Particulars: in vivo; read-out: Vss. The method in brief:
as §1

A short description of data set [3]: Half life period was measured upon intravenous administration (5 mg/kg). Format: ADME, organism-based. Particulars: in vivo. The procedure, abridged:
as §1

For the next data set, the system named is Aspergillus fumigatus. Description: Minimum inhibitory concentration (MIC) to Aspergillus fumigatus after 48 hr. Format: functional. The procedure, abridged: (§2)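 Antifungal susceptibility read visually; MIC taken as lowest drug concentration giving 90–100% inhibition of visible growth relative to drug-free controls, read over 48 h, or after 24 h where footnoted. Organisms: C. parapsilosis, C. albicans, Cryptococcus neoformans, C. glabrata, Aspergillus fumigatus, Aspergillus flavus.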

A further data set has as its system Aspergillus flavus. The data set is described as follows: Minimum inhibitory concentration (MIC) against Aspergillus flavus after 24 hours. Type of data set: functional. The method in brief: as §2
The test system of the next data set is Nakaseomyces glabratus. The data set is described as follows: Minimum inhibitory concentration (MIC) to Candida glabrata after 48 hours. Format: functional. The method in brief:
as §2

A further data set has as its system Candida parapsilosis. The data set is described as follows: Minimum inhibitory concentration (MIC) to Candida parapsilosis after 48 hr. Format: functional. The method in brief: as §2
A further data set relates to Candida albicans. Description: Minimum inhibitory concentration (MIC) to Candida albicans after 48 hr. Format: functional. The procedure, abridged: as §2
The test system of the next data set is Cryptococcus neoformans. Description: Minimum inhibitory concentration against Cryptococcus neoformans after 48 hours. Type of data set: functional. The method in brief:
as §2

Data set [4] in a line: Maximum plasma concentration was determined. Format: ADME, organism-based. The procedure, abridged: as §1
The nature of data set [5]: Oral bioavailability. Format: ADME, organism-based. Particulars: eutheria, in vivo. The method in brief: as §1
Data set [6] can be described thus: Half life period was measured upon oral administration (20 mg/kg). Format: ADME, organism-based. Particulars: in vivo. The method in brief: as §1
[7] abbreviates: Aspergillus fumigatus, 48 h, read-out: MIC.
[8] abbreviates: Aspergillus flavus, 24 h, read-out: MIC.
The mark [9] stands for this setting: Nakaseomyces glabratus, 48 h, read-out: MIC.
[10] abbreviates: Lodderomyces parapsilosis, 48 h, read-out: MIC.

Regarding `C=C(Cl)CN1C[C@H](OCC23C[C@@H]4[C@H](C)CC[C@H]4C4(C=O)CC2C=C(C(C)C)[C@@]34C(=O)O)O[C@H](C)C1`, the clearance – broadly, the volume of plasma or blood freed of the substance per unit of time – in data set [1] worked out at 13 mL/min/kg. Besides, in data set [2], the Vd worked out at 0.49 L/kg. Moreover, the half-life – broadly, the time in which the quantity being followed falls by half – in [3] was 0.44 h. Besides, the minimum inhibitory concentration (MIC) – broadly, the lowest concentration found to suppress growth – is greater than 128 µg/mL in the data set on Aspergillus fumigatus (setting [7]); 4 µg/mL (≈ 7.9 µM) with Aspergillus flavus (setting [8]); 0.125 µg/mL (≈ 0.247 µM) in the data set on Nakaseomyces glabratus (setting [9]); 8 µg/mL (≈ 15.8 µM) in the data set with Candida parapsilosis (setting [10]); less than 0.06 µg/mL against Candida albicans; greater than 128 µg/mL against Cryptococcus neoformans.
Consider `C=C(Cl)CN1C[C@H](OCC23C[C@@H]4[C@H](C)CC[C@H]4C4(C=O)CC2C=C(C(C)C)[C@@]34C(=O)O)OC[C@H]1C`, for which, in data set [4], the maximum concentration (Cmax) (in general, the peak of the concentration-time curve) turned out to be 5950 ng/mL. The clearance in data set [1] stood at 95 mL/min/kg. In addition, the Vd in data set [2] was found to be 7.1 L/kg. For the same compound, the bioavailability (usually the share of a dose that reaches the circulation, judged against a reference dose that is usually intravenous) in [5] is 100%. Besides, the figures for the half-life in data set [3] and in [6] were 1.8 h and 2.1 h, respectively. The MIC against Aspergillus fumigatus was determined as 32 µg/mL (≈ 63.2 µM); with Aspergillus fumigatus (setting [7]), 32 µg/mL (≈ 63.2 µM); in the data set with Aspergillus flavus it was 0.5 µg/mL (≈ 0.988 µM); in the data set with Aspergillus flavus (setting [8]) it was 0.5 µg/mL (≈ 0.988 µM); with Nakaseomyces glabratus, 0.125 µg/mL (≈ 0.247 µM); with Nakaseomyces glabratus (setting [9]) it was 0.125 µg/mL (≈ 0.247 µM). Besides, the minimum inhibitory concentration (MIC) against Candida parapsilosis is 1 µg/mL (≈ 1.98 µM); in the data set with Candida parapsilosis (setting [10]) it was 1 µg/mL (≈ 1.98 µM); against Candida albicans, less than 0.06 µg/mL; in the data set with Cryptococcus neoformans it was less than 0.06 µg/mL.
As to `C=C(Cl)CN1C[C@H](OCC23C[C@@H]4[C@H](C)CC[C@H]4C4(C=O)CC2C=C(C(C)C)[C@@]34C(=O)O)OC[C@H]1C(C)C`, the Cmax in data set [4] was 3880 ng/mL. In data set [1], this compound yielded a clearance of 20 mL/min/kg. Besides, the Vd in data set [2] amounted to 1.6 L/kg. Besides, in data set [5], the bioavailability turned out to be 83%. Further, the half-life in [3] is 1.6 h; in data set [6], 3.1 h. Further, the MIC with Aspergillus fumigatus (setting [7]) was 32 µg/mL (≈ 59.9 µM); in the data set with Aspergillus flavus (setting [8]) it was 2 µg/mL (≈ 3.74 µM); in the data set with Nakaseomyces glabratus (setting [9]), less than 0.06 µg/mL; in the data set on Candida parapsilosis (setting [10]) it was 2 µg/mL (≈ 3.74 µM); against Candida albicans it was less than 0.06 µg/mL; with Cryptococcus neoformans it was less than 0.06 µg/mL.

(Values after ChEMBL document CHEMBL1136700, “Identification of a broad-spectrum azasordarin with improved pharmacokinetic properties” (Bioorg Med Chem Lett, 2003).)
